Results on two compounds are retold here after ChEMBL document CHEMBL2177098, “Synthesis and evaluation of novel ¹⁸F labeled 2-pyridinylbenzoxazole and 2-pyridinylbenzothiazole derivatives as ligands for positron emission tomography (PET) imaging of β-amyloid plaques” (J Med Chem, 2012).

Active and inactive are the calls of the source. The calls are words filed in the database; no cut-off is given here.

Test [1] is filed under the species Mus musculus. The test can be described thus: Binding affinity to amyloid beta plaques in transgenic C57BL6 mouse hippocampus expressing APP Swedish mutant/PSEN1 at 370 KBq/100 ul after 1 hr by autoradiographic analysis. The class given is tissue-based. The settings on record: tested as the 18F-labelled form. The gist of the method: (§1)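 Paraffin brain sections from 12-month-old Tg mice (C57BL6, APPswe/PSEN1) and age-matched controls, deparaffinized through xylene and graded ethanol, then PBS (0.2 M, pH 7.4) 30 min. Incubated with 18F tracer (370 KBq per 100 μL) 1 h at room temperature, washed in 40% EtOH, rinsed in water, then phosphor plate exposure 2 h. The same sections were afterwards stained with 0.125% thioflavin S in 10% EtOH for 3 min and washed in 40% EtOH.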

Test [2] in a line: Displacement of [125I]-IMPY from amyloid beta (1 to 42) fibrils after 2 hrs by gamma-counting analysis. The gist of the method:
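Competition binding with aggregated Aβ1-42 fibrils and [125I]IMPY (60000−100000 cpm/100 μL) in 0.05% BSA (1 mL total); inhibitors 10⁻⁴−10^−8.5 M in ethanol. Incubated 37 °C for 2 h, then GF/B vacuum filtration with PBS (0.02 M, pH 7.4) washes and γ counting. Three repeats; IC50 converted to Ki by Cheng−Prusoff.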
For orientation: Loss of bound radioactivity is the signal in a displacement assay; it reports binding, not function.

The species entered for test [3] is Mus musculus. As to the kind of experiment: Binding affinity to amyloid beta plaques in transgenic C57BL6 mouse cortex expressing APP Swedish mutant/PSEN1 at 370 KBq/100 ul after 1 hr by thioflavinS-staining method. The settings on record: tested as the 18F-labelled form. The gist of the method: as §1
The species entered for test [4] is Mus musculus. As to the kind of experiment: Binding affinity to amyloid beta plaques in transgenic C57BL6 mouse hippocampus expressing APP Swedish mutant/PSEN1 at 370 KBq/100 ul after 1 hr by thioflavinS-staining method. The class given is tissue-based. Conditions: tested as the 18F-labelled form. The gist of the method:
as §1

Test [5] has as its target Amyloid-beta precursor protein (Homo sapiens) (UniProt P05067). The test can be described thus: Binding affinity to amyloid beta plaques in Alzheimer patient brain at 370 KBq/100 ul after 1 hr by autoradiographic analysis. Conditions: tested as the 18F-labelled form.
The species named for test [6] is Mus musculus. As to the kind of experiment: Binding affinity to amyloid beta plaques in transgenic C57BL6 mouse cortex expressing APP Swedish mutant/PSEN1 at 370 KBq/100 ul after 1 hr by autoradiographic analysis. Conditions: tested as the 18F-labelled form. The gist of the method:
as §1

Sequence of Amyloid-beta precursor protein (Homo sapiens) (P05067 whole entry): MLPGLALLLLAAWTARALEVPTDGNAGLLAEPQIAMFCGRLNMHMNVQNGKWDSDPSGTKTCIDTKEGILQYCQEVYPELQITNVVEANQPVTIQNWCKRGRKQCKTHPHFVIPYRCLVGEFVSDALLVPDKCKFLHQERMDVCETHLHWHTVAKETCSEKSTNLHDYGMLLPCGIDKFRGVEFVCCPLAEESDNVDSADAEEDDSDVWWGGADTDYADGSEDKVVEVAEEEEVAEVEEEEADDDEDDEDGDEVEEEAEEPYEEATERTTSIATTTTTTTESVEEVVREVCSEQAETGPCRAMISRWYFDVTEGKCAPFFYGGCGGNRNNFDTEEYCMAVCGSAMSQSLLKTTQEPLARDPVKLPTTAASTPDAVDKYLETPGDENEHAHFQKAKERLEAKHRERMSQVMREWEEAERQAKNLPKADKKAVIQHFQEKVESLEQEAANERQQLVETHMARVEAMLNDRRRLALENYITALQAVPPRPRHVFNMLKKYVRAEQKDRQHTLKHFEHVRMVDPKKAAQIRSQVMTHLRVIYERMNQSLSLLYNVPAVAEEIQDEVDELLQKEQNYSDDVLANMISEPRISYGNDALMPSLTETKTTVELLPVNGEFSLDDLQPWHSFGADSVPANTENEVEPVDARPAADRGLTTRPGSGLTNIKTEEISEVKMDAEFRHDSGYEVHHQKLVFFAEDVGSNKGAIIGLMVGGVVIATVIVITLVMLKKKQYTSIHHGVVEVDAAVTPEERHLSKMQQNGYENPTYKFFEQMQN

Turning to `CNc1ccc(-c2nc3ccc(OCCF)cc3s2)cn1`, the outcome (in the test filed under Mus musculus [1]; in the test filed under Mus musculus [3]; in the test filed under Mus musculus [4]; in test [5]; in the test listed under Mus musculus [6]) was Active. Moreover, the inhibition constant (Ki) in test [2] came to 10.1 nM.

`CNc1ccc(-c2nc3cc(OCCOCCOCCF)ccc3o2)cn1`: the outcome (in the test filed under Mus musculus [1]; in the test listed under Mus musculus [3]; in the test filed under Mus musculus [4]; in test [5]; in the test filed under Mus musculus [6]) was Active. Besides, the Ki in test [2] was 76.9 nM.

For orientation: Ki means a dissociation constant, usually derived from enzyme kinetics or from competition with a known ligand. Low values mean tighter binding, high ones weaker binding.
